These results are taken from ChEMBL document CHEMBL3098041, “Synthesis and anticancer evaluation of 3-substituted quinolin-4-ones and 2,3-dihydroquinolin-4-ones” (Bioorg Med Chem, 2014).

In general, IC50 refers to the point on the concentration scale where inhibition reaches its midpoint.

The test system of assay [1] is MCF7. The assay is described as follows: Cytotoxicity against human MCF7 cells assessed as cell viability at 25 uM after 72 hrs by Alamar blue assay. The class given is functional. The conditions noted are these: MCF7, 72 h, read-out: Activity. In a few lines: (§1)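 Cells were grown in DMEM with 10% FBS at 37 °C, 5% CO2, humidified. Log-phase cells were seeded in 96-well plates at a fixed density and allowed to adhere for 24 h. Compound or vehicle-only control was added to duplicate wells at one fixed concentration for 72 h. Alamar Blue fluorescence was read (ex 555, em 585 nm) as % viability (0% = total growth inhibition). Assays were run in triplicate.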
On the technique in general: Resazurin is reduced to fluorescent resorufin, in cell work by metabolically active cells.

Assay [2] relates to HT-29. The experiment in a line: Cytotoxicity against human HT-29 cells assessed as cell viability at 25 uM after 72 hrs by Alamar blue assay. The class given is functional. The settings on record: HT-29, 72 h, read-out: Activity. In a few lines: as §1
Assay [3] deals with A-431. The experiment in a line: Cytotoxicity against human A431 cells assessed as cell viability at 25 uM after 72 hrs by Alamar blue assay. The class given is functional. The settings on record: A-431, 72 h, read-out: Activity. In a few lines:
as §1

Assay [4] in a line: Cytotoxicity against human H460 cells assessed as cell viability at 25 uM after 72 hrs by Alamar blue assay. The class given is functional. The conditions noted are these: NCI-H460, 72 h, read-out: Activity. In a few lines: as §1
In assay [5] the test system is DU-145. The assay is described as follows: Cytotoxicity against human DU145 cells assessed as cell viability at 25 uM after 72 hrs by Alamar blue assay. The assay is classed as functional. The conditions noted are these: DU-145, 72 h, read-out: Activity. In a few lines: as §1
Assay [6] deals with MRC5. The assay is described as follows: Cytotoxicity against human MRC5 cells assessed as cell viability after 72 hrs by Alamar blue assay. The class given is cell-based. The conditions noted are these: MRC5, 72 h. In a few lines:
(§2)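 This was a dose–response Alamar Blue assay run in triplicate. Cells were kept in DMEM with 10% FBS (37 °C, 5% CO2, humidified). Log-phase cells were plated at a fixed density in 96-well plates and left to adhere for 24 h. Compound or vehicle was added to duplicate wells. After 72 h exposure, metabolic activity was measured by fluorescence (ex 555, em 585 nm).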

Assay [7] deals with DU-145. The assay is described as follows: Cytotoxicity against human DU145 cells assessed as cell viability after 72 hrs by Alamar blue assay. The assay is classed as functional, cell-based. The conditions noted are these: DU-145, 72 h. In a few lines: as §2
For assay [8], the system named is MCF7. The assay is described as follows: Cytotoxicity against human MCF7 cells assessed as cell viability after 72 hrs by Alamar blue assay. The class given is functional, cell-based. The settings on record: MCF7, 72 h. In a few lines: as §2
A short description of assay [9]: Cytotoxicity against human H460 cells assessed as cell viability after 72 hrs by Alamar blue assay. The class given is functional, cell-based. The conditions noted are these: NCI-H460, 72 h. In a few lines: as §2
Assay [10] relates to A-431. The experiment in a line: Cytotoxicity against human A431 cells assessed as cell viability after 72 hrs by Alamar blue assay. The assay is classed as functional, cell-based. The conditions noted are these: A-431, 72 h. In a few lines:
as §2

The subject of assay [11] is HT-29. The assay is described as follows: Cytotoxicity against human HT-29 cells assessed as cell viability after 72 hrs by Alamar blue assay. The class given is functional, cell-based. The settings on record: HT-29, 72 h. In a few lines: as §2

Structures are written as SMILES.

Take `COc1cc(O)c2c(c1)NCC(c1ccccc1)C2=O` (stereo not given): the viability at 25 µM was determined as 83.2% in assay [1]; 90.8% in assay [2]; 90.8% in assay [3]; 78% in assay [4]; 81.6% in assay [5].

As for `COc1cc(OC)c2c(=O)c(-c3ccc(Br)cc3)c[nH]c2c1`, the viability at 25 µM in [1] is 35.3%; in assay [2] it was 26.2%; in assay [3], 69.1%; in [4], 33.5%; in assay [5], 74.8%.

Consider `COc1cc(OC)c2c(=O)c(-c3ccc(F)cc3)c[nH]c2c1`, for which the viability at 25 µM in assay [2] is 114%; in [3], 103%; in [4], 86%; in assay [5], 88.7%.

`COc1cc(OC)c2c(=O)c(-c3ccc(C)cc3)c[nH]c2c1`: the viability at 25 µM in assay [2] came out at 102%; in [3], 89.9%; in assay [4] it was 53.8%; in assay [5] it was 76.6%.

Consider `COc1cc(OC)c2c(=O)c(-c3cccc(Br)c3)c[nH]c2c1`, for which the viability at 25 µM in assay [2] turned out to be 37.8%; in assay [3], 66.5%; in assay [4], 43.9%; in assay [5] it was 71.8%.

Take `COc1ccc([C@H]2CNc3cc(OC)cc(OC)c3C2=O)cc1`: the viability at 25 µM in [1] came out at 85.1%; in assay [2] it was 106%; in assay [3] it was 89.6%; in assay [4], 94.3%; in assay [5], 91.1%.

Regarding `COc1cc2c(c(OC)c1)C(=O)[C@@H](c1ccccc1)CN2`, the viability at 25 µM in assay [1] was 83.6%; in [2], 98.8%; in [3] it was 98.3%; in [4], 87.6%; in assay [5], 95.4%.

`O=C1c2c(O)cc(O)cc2NCC1c1ccccc1` (stereo not given): the viability at 25 µM in [1] was determined as 121%; in [2], 98.5%; in assay [3] it was 98.5%; in assay [4], 74.5%; in assay [5], 83.1%.

`COc1cc(O)c2c(=O)c(-c3ccc(Br)cc3)c[nH]c2c1`: the viability at 25 µM amounted to 52.6% in assay [1]; 29.2% in assay [2]; 104% in assay [3]; 65.5% in assay [4]; 73.5% in assay [5].

In the case of `COc1cc(O)c2c(=O)c(-c3ccc(F)cc3)c[nH]c2c1`, the viability at 25 µM in [2] worked out at 31.2%; in [3] it was 71.4%; in assay [4] it was 38.9%; in assay [5], 43.4%.

Regarding `COc1cc(O)c2c(=O)c(-c3ccc(C)cc3)c[nH]c2c1`, the viability at 25 µM in assay [2] is 29.6%; in [3], 76.5%; in assay [4], 50.7%; in assay [5], 85.1%.

As for `COc1cc(O)c2c(=O)c(-c3cccc(Br)c3)c[nH]c2c1`, the IC50 in assay [6] was found to be 6.7 µM; in assay [7], 9.5 µM; in assay [8], 21.9 µM; in assay [9] it was 9.2 µM; in assay [10], 5.5 µM; in assay [11], 3.6 µM. Also, the viability at 25 µM in assay [2] stood at 14.1%; in assay [3], 1%; in assay [4], 2%; in assay [5], 10%.

As to `COc1ccc(C2CNc3cc(OC)cc(O)c3C2=O)cc1` (stereo not given), the viability at 25 µM in [1] was 85.7%; in assay [2], 97.3%; in assay [3], 108%; in assay [4], 94.1%; in assay [5], 106%.
